Calls of active or inactive are those of the source. No cut-off for these calls is given here.
Assays:
[1] = biological target: T1, Alpha-2A adrenergic receptor (Homo sapiens, UniProt P08913); assay: Displacement of [3H]RS79948-197 from human recombinant adrenergic alpha2A receptor expressed in CHO cells; type: cell-based
T1 sequence (P08913 whole entry): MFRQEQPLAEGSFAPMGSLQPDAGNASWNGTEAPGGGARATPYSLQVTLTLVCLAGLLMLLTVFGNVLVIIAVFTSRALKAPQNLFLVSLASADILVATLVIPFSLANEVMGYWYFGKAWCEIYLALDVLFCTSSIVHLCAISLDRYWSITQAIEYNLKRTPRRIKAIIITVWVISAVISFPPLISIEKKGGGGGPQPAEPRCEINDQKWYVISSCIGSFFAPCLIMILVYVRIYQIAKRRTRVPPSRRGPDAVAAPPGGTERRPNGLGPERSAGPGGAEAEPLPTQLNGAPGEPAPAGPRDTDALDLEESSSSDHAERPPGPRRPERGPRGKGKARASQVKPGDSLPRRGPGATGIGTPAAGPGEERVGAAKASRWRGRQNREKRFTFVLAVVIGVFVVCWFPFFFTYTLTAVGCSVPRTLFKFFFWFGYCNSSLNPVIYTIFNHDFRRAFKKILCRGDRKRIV
How it was run: (§1)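 Competition binding on membranes from CHO cells stably expressing each human α2 subtype (1-3 pmol/mg receptor). Assay in 50 mM potassium phosphate, pH 7.4, with 5-10 µg protein. Eight competitor dilutions, 30 min at room temperature, then vacuum filtration and scintillation counting. IC50 by one-site nonlinear regression, converted with Cheng-Prusoff; mean ± SEM, 3-6 experiments.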

[2] = biological target: T1, Alpha-2A adrenergic receptor; assay: (§2) Agonist activity at human recombinant adrenergic alpha2A receptor expressed in CHO cells assessed as stimulation of extracellular acidification; type: functional, cell-based
[3] = biological target: T2, Alpha-2A adrenergic receptor (Homo sapiens) (UniProt P08913); assay: Intrinsic activity at human recombinant adrenergic alpha2A receptor expressed in CHO cells assessed as stimulation of extracellular acidification relative to (-)-noradrenaline; type: cell-based
T2 sequence (whole entry): T1 sequence (P08913 whole entry)
How it was run: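 Microphysiometry (Cytosensor) of extracellular acidification rate in CHO cells stably expressing human α2A. Cells were seeded at 3 × 10⁵ cells/cup and cultured 24 h at 37 °C, then perfused with bicarbonate-free DMEM at 100 µL/min, with agonist diluted into running medium. Response was taken as the maximum after agonist minus the mean of three pre-agonist readings. Emax is expressed as a fraction of (−)-noradrenaline (=1); 3–6 experiments.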

[4] = biological target: T3, Alpha-2B adrenergic receptor (Homo sapiens, UniProt P18089); assay: Displacement of [3H]RS79948-197 from human recombinant adrenergic alpha2B receptor expressed in CHO cells; type: cell-based; how it was run: as §1
T3 sequence (P18089 whole entry): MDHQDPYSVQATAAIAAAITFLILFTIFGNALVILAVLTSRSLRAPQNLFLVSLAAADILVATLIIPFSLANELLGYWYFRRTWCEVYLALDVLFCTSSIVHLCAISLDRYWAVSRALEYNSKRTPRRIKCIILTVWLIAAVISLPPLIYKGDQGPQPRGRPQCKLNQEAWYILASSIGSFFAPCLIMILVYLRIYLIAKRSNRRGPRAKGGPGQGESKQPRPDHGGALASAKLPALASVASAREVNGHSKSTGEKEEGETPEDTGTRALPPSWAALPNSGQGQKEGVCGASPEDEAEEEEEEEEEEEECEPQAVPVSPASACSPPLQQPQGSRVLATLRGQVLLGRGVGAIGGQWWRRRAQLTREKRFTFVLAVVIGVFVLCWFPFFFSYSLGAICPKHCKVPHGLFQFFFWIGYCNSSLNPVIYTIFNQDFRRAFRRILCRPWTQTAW

[5] = biological target: T4, Alpha-2B adrenergic receptor (Homo sapiens) (UniProt P18089); assay: (§3) Agonist activity at human recombinant adrenergic alpha2B receptor expressed in CHO cells; type: functional, cell-based
T4 sequence (whole entry): T3 sequence (P18089 whole entry)
How it was run: (§4)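 Cytosensor microphysiometry. Stable CHO cells were seeded at 3 × 10⁵ cells/cup, grown 24 h at 37 °C/5% CO₂, then perfused with bicarbonate-free DMEM at 100 µL/min. Over 90 s pump cycles, pH was read for 20 s. Response is the peak acidification rate minus the mean of three pre-agonist readings. pEC50 is the concentration giving 50% of maximum; mean ± SEM, 3-6 experiments.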

[6] = biological target: T5, Alpha-2C adrenergic receptor (Homo sapiens, UniProt P18825); assay: Displacement of [3H]RS79948-197 from human recombinant adrenergic Alpha-2C receptor expressed in CHO cells; type: cell-based; how it was run: as §1
T5 sequence (P18825 whole entry): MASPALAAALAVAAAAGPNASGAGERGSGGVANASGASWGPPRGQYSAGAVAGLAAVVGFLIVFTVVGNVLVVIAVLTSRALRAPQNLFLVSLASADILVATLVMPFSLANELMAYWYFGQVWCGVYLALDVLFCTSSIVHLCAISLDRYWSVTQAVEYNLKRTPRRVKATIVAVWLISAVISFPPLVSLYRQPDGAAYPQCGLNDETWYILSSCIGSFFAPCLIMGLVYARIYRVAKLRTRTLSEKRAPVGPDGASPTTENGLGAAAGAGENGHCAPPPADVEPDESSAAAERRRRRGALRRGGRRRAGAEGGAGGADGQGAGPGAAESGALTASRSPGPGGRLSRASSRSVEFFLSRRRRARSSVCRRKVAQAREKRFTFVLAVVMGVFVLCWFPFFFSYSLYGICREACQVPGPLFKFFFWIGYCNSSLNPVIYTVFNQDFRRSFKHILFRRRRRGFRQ

[7] = biological target: T5, Alpha-2C adrenergic receptor; assay: (§5) Agonist activity at human recombinant adrenergic Alpha-2C receptor expressed in CHO cells assessed as stimulation of extracellular acidification; type: functional, cell-based; how it was run: as §4
[8] = biological target: T6, Alpha-2C adrenergic receptor (Homo sapiens) (UniProt P18825); assay: Intrinsic activity at human recombinant adrenergic Alpha-2C receptor expressed in CHO cells assessed as stimulation of extracellular acidification relative to (-)-noradrenaline; type: cell-based
T6 sequence (whole entry): T5 sequence (P18825 whole entry)
How it was run: (§6)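 Acidification rate was measured by Cytosensor microphysiometry in stably transfected CHO cells (3 × 10⁵ cells/cup, bicarbonate-free DMEM perfusion). Each response is the peak rate change minus the pre-agonist baseline. Emax from concentration-response curves is expressed as a fraction of the (-)-noradrenaline maximum, taken as 1; mean ± SEM, 3-6 experiments.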

[9] = biological target: T2, Alpha-2A adrenergic receptor (Homo sapiens); assay: Antagonist activity at human recombinant adrenergic alpha2A receptor expressed in CHO cells; type: functional, cell-based
How it was run: (§7)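 Clonidine-curve shift measured by Cytosensor microphysiometry of extracellular acidification in CHO cells stably expressing the individual human α2 subtype. Cells were seeded at 3 × 10⁵ cells/cup for 24 h at 37 °C/5% CO₂ and perfused with bicarbonate-free DMEM at 100 µL/min. A control clonidine concentration-response curve was run, then antagonist was applied ≥30 min before a repeat curve. Kb = M/(EC50 ratio − 1), reported as pKb; 3–6 experiments.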

[10] = biological target: T4, Alpha-2B adrenergic receptor (Homo sapiens); assay: Antagonist activity at human recombinant adrenergic alpha2B receptor expressed in CHO cells; type: functional, cell-based; how it was run: as §7
[11] = biological target: T6, Alpha-2C adrenergic receptor (Homo sapiens); assay: Antagonist activity at human recombinant adrenergic Alpha-2C receptor expressed in CHO cells; type: functional, cell-based; how it was run: as §7
[12] = biological target: T3, Alpha-2B adrenergic receptor; assay: as §3; type: functional, cell-based; how it was run: as §4
[13] = biological target: T4, Alpha-2B adrenergic receptor (Homo sapiens); assay: Intrinsic activity at human recombinant adrenergic alpha2B receptor expressed in CHO cells relative to (-)-noradrenaline; type: cell-based; how it was run: as §6
[14] = biological target: T2, Alpha-2A adrenergic receptor (Homo sapiens); assay: as §2; type: functional, cell-based
[15] = biological target: T6, Alpha-2C adrenergic receptor (Homo sapiens); assay: as §5; type: functional, cell-based; how it was run: as §4

| SMILES | Ki [1] [µM] | EC50 [2] [µM] | Intrinsic activity [3] | Ki [4] [µM] | Activity [5] | Ki [6] [µM] | EC50 [7] [µM] | Intrinsic activity [8] | pKb [9] | pKb [10] | pKb [11] | EC50 [12] [µM] | Intrinsic activity [13] | Activity [14] | Activity [15] |
| --- | --- | --- | --- | --- | --- | --- | --- | --- | --- | --- | --- | --- | --- | --- | --- |
| c1ccc(-c2ccccc2OC(C2=NCCN2)c2ccccc2)cc1 (stereo unspecified) | 0.24 | 1 | 0.45 | 0.955 | inactive | 0.204 | 0.776 | 0.7 | – | – | – | – | – | – | – |
| CC(Oc1ccccc1)C1=NCCN1 (stereo unspecified) | 0.0269 | – | – | 0.166 | – | 0.263 | – | – | 7.01 | 6.2 | 6.85 | – | – | – | – |
| CC(Oc1ccccc1C1CCCC1)C1=NCCN1 (stereo unspecified) | 0.0501 | 0.0631 | 0.65 | 0.191 | – | 0.0269 | 0.01 | 0.75 | – | – | – | 0.501 | 0.7 | – | – |
| COC(C)(Oc1ccccc1-c1ccccc1)C1=NCCN1 (stereo unspecified) | – | – | – | – | inactive | – | – | – | – | – | – | – | – | inactive | inactive |
| COC1(C2=NCCN2)COc2c(cccc2-c2ccccc2)O1 (stereo unspecified) | 0.257 | – | – | – | – | – | – | – | – | – | – | 15.8 | 0.5 | inactive | inactive |
| CC(Oc1ccccc1C1CCCCC1)C1=NCCN1 (stereo unspecified) | 0.0741 | 0.0794 | 0.6 | 0.191 | – | 0.0776 | 0.0209 | 0.8 | – | – | – | 0.2 | 0.7 | – | – |
| CC(Oc1ccccc1/C=N/O)C1=NCCN1 (stereo unspecified) | 0.288 | 0.501 | 0.8 | 0.708 | – | 0.912 | 0.126 | 0.85 | – | – | – | 3.98 | 0.5 | – | – |
| CO/N=C/c1ccccc1OC(C)C1=NCCN1 (stereo unspecified) | 0.661 | – | – | 1.2 | inactive | 3.09 | 0.501 | 0.55 | – | – | – | – | – | inactive | – |
| c1ccc(-c2cccc3c2OCC(C2=NCCN2)O3)cc1 (stereo unspecified) | 0.724 | – | – | 1.07 | – | 0.832 | 0.794 | 0.75 | – | – | – | 12.6 | 0.7 | inactive | – |
| COC1(C2=NCCN2)COc2cccc(-c3ccccc3)c2O1 (stereo unspecified) | 0.126 | – | – | 1.07 | inactive | 0.245 | – | – | – | – | – | – | – | inactive | inactive |
| c1ccc(-c2cccc3c2OC(C2=NCCN2)CO3)cc1 (stereo unspecified) | 0.24 | – | – | 0.479 | – | 0.692 | 3.16 | 0.4 | – | – | – | 22.4 | 0.45 | inactive | – |
| c1ccc(OC(C2=NCCN2)c2ccccc2)cc1 (stereo unspecified) | 0.0933 | – | – | 0.0479 | – | 0.0646 | – | – | 6.1 | 6.04 | 6.9 | – | – | – | – |
| c1ccc(-c2ccc3c(c2)OCC(C2=NCCN2)O3)cc1 (stereo unspecified) | 0.282 | – | – | 1.66 | inactive | 1.58 | – | – | – | – | – | – | – | inactive | inactive |
| C=CCc1ccccc1OC(C)C1=NCCN1 (stereo unspecified) [ALLYPHENYLINE] | – | – | – | 0.339 | inactive | 0.0851 | 0.0501 | 0.9 | 7.4 | – | – | – | – | inactive | – |
| c1ccc2c(c1)OCC(C1=NCCN1)O2 (stereo unspecified) | – | – | – | – | – | – | – | – | 7.73 | 7.16 | 7.92 | – | – | – | – |
| CC(Oc1ccccc1/C=N/OCc1ccccc1)C1=NCCN1 (stereo unspecified) | 0.214 | – | – | 0.871 | – | 0.676 | 3.55 | 0.5 | – | – | – | 31.6 | 0.8 | inactive | – |
| c1ccc(-c2ccc3c(c2)OC(C2=NCCN2)CO3)cc1 (stereo unspecified) | 0.398 | – | – | 1 | inactive | 1.26 | – | – | – | – | – | – | – | inactive | inactive |
| CCO/N=C/c1ccccc1OC(C)C1=NCCN1 (stereo unspecified) | 0.417 | – | – | 0.447 | inactive | 0.339 | 1 | 0.45 | – | – | – | – | – | inactive | – |
